Assay results from ChEMBL document CHEMBL1828575, “Design, synthesis and antiproliferative activities of biarylolefins based on polyhydroxylated and carbohydrate scaffolds” (Eur J Med Chem, 2011).

Key:
Type in all cases: functional
DU-145 = assay: Cytotoxicity against human DU145 cells assessed as cellular growth at 10 uM after 48 hrs by SRB assay
How it was run: (§1)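 NCI60 single-dose screen of cells in RPMI 1640 with 5% FBS and 2 mM L-glutamine, preincubated 24 h at 37 °C, 5% CO₂. Cells were then exposed 48 h to compound added from DMSO stock. TCA-fixed, stained with 0.4% SRB in 1% acetic acid, dye solubilised in 10 mM Tris base and read at 515 nm. Growth is given as percent of untreated control.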

SF-295 = assay: Cytotoxicity against human SF295 cells assessed as cellular growth at 10 uM after 48 hrs by SRB assay
How it was run: (§2)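 NCI-60 panel lines grown in RPMI 1640 with 5% FBS and 2 mM L-glutamine. Plated at 5000–40,000 cells/well and preincubated 24 h at 37 °C, 5% CO₂, with time-zero plates fixed in TCA. Compounds, dissolved in DMSO and diluted in medium, were applied for 48 h. Cells were TCA-fixed (10% final for adherent, 16% for suspension) and stained with 0.4% SRB in 1% acetic acid. Dye was solubilised in 10 mM Tris base and read at 515 nm; growth was expressed as a percentage of untreated control.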

RPMI-8226 [1] = assay: Cytotoxicity against human RPMI8226 cells assessed as cellular growth at 10 uM after 48 hrs by SRB assay; how it was run: as §2
A549 = assay: Cytotoxicity against human A549 cells assessed as cellular growth at 10 uM after 48 hrs by SRB assay; how it was run: as §1
U-251 [2] = assay: Cytotoxicity against human U251 cells assessed as cellular growth at 10 uM after 48 hrs by SRB assay; how it was run: as §2
M14 = assay: Cytotoxicity against human M14 cells assessed as cellular growth at 10 uM after 48 hrs by SRB assay; how it was run: as §1
OVCAR-3 = assay: Cytotoxicity against human OVCAR3 cells assessed as cellular growth at 10 uM after 48 hrs by SRB assay; how it was run: as §2
SK-OV-3 [3] = assay: Cytotoxicity against human SKOV3 cells assessed as cellular growth at 10 uM after 48 hrs by SRB assay; how it was run: as §2
UO-31 = assay: Cytotoxicity against human UO31 cells assessed as cellular growth at 10 uM after 48 hrs by SRB assay; how it was run: as §2
HOP-92 = assay: Antitumor activity against human HOP92 cells after 48 hrs by SRB assay; conditions: HOP-92, 48 h
How it was run: (§3)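 NCI60 panel in RPMI 1640 with 5% FBS and 2 mM L-glutamine. Cells were plated at 5000–40,000/well by doubling time, held 24 h, then time-zero plates were TCA-fixed. Five concentrations (10-fold or half-log dilutions of DMSO stocks) were applied for 48 h at 37 °C, 5% CO2. Cells were fixed with cold TCA (10% final adherent, 16% suspension) and stained with 0.4% SRB. Bound dye was dissolved in 10 mM Tris and read at 515 nm. GI50, TGI and LC50 were calculated per line.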

U-251 [4] = assay: Antitumor activity against human U251 cells after 48 hrs by SRB assay; conditions: U-251, 48 h
How it was run: (§4)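 NCI60 panel cells grown in RPMI 1640 with 5% FBS and 2 mM L-glutamine, plated at 5000–40,000 cells/well and preincubated 24 h at 37 °C, 5% CO₂. Compound was added from DMSO at five concentrations, 10-fold or 1/2 log dilutions, then incubated 48 h.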

SK-MEL-2 = assay: Antitumor activity against human SK-MEL-2 cells after 48 hrs by SRB assay; conditions: SK-MEL-2, 48 h; how it was run: as §4
BT-549 = assay: Antitumor activity against human BT549 cells after 48 hrs by SRB assay; conditions: BT-549, 48 h
How it was run: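 NCI60 screen: cells grown in RPMI 1640 with 5% FBS and 2 mM L-glutamine, plated at 5000–40,000 cells/well by doubling time, preincubated 24 h at 37 °C with 5% CO2. Compounds were diluted from DMSO stocks and given for 48 h, at five concentrations for dose response. A time-zero plate was TCA-fixed. Cells were TCA-fixed, stained with 0.4% SRB and read at 515 nm, with growth expressed relative to untreated controls.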

MCF7 = assay: Antitumor activity against human MCF7 cells after 48 hrs by SRB assay; conditions: MCF7, 48 h; how it was run: as §3
ACHN = assay: Antitumor activity against human ACHN cells after 48 hrs by SRB assay; how it was run: as §3
A498 = assay: Antitumor activity against human A498 cells after 48 hrs by SRB assay; conditions: A498, 48 h; how it was run: as §3
SK-OV-3 [5] = assay: Antitumor activity against human SKOV3 cells after 48 hrs by SRB assay; conditions: SK-OV-3, 48 h; how it was run: as §4
OVCAR-4 = assay: Antitumor activity against human OVCAR4 cells after 48 hrs by SRB assay; conditions: OVCAR-4, 48 h; how it was run: as §3
RPMI-8226 [6] = assay: Antitumor activity against human RPMI8226 cells after 48 hrs by SRB assay; conditions: RPMI-8226, 48 h; how it was run: as §3
MOLT-4 = assay: Antitumor activity against human MOLT4 cells after 48 hrs by SRB assay; conditions: MOLT-4, 48 h; how it was run: as §3
HT-29 = assay: Antiproliferative activity against human HT-29 cells after 48 hrs by SRB assay; conditions: HT-29, 48 h; how it was run: as §3
[7] = read-out: LC50 (the source's name)
[8] = read-out: pLC50 (the source's name) (converted)

COc1ccc(/C(=C2\O[C@@H]([C@H]3COC(C)(C)O3)[C@H]3OC(C)(C)O[C@@H]23)c2cc(OC)c(OC)c(OC)c2)cc1O
Activity (DU-145): 45.59%
Activity (SF-295): 77.57%
Activity (RPMI-8226 [1]): 36.38%
Activity (A549): 80.05%
Activity (U-251 [2]): 61.19%
Activity (M14): 19.53%
Activity (OVCAR-3): 58.27%
Activity (SK-OV-3 [3]): 90.14%
Activity (UO-31): 123.08%
GI50 (HOP-92): 4 µM
TGI (HOP-92): 38.3 µM
CC50 (HOP-92; [7]): > 100 µM
GI50 (U-251 [4]): 3.12 µM
TGI (U-251 [4]): 11.8 µM
CC50 (U-251 [4]; [7]): > 100 µM
GI50 (SK-MEL-2): 1.53 µM
TGI (SK-MEL-2): 4.12 µM
CC50 (SK-MEL-2; [7]): 24.1 µM
CC50 (BT-549; [7]): > 100 µM
CC50 (BT-549; [8]): > 100 µM
GI50 (MCF7; read-out: GI50): 1.23 µM
CC50 (MCF7; [7]): > 100 µM
TGI (MCF7; read-out: TGI): > 100 µM
GI50 (MCF7; read-out: pGI50 (converted)): 12.3 µM
CC50 (MCF7; [8]): > 100 µM
TGI (MCF7; read-out: pTGI (converted)): > 100 µM
GI50 (ACHN; read-out: GI50): 15.4 µM
CC50 (ACHN; [7]): > 100 µM
TGI (ACHN; read-out: TGI): > 100 µM
GI50 (ACHN; read-out: pGI50 (converted)): 15.5 µM
CC50 (ACHN; [8]): > 100 µM
TGI (ACHN; read-out: pTGI): > 100 µM
GI50 (A498; read-out: GI50): 32.1 µM
CC50 (A498; [7]): > 100 µM
TGI (A498; read-out: TGI): 97.4 µM
GI50 (A498; read-out: pGI50 (converted)): 32.4 µM
CC50 (A498; [8]): > 100 µM
TGI (A498; read-out: pTGI (converted)): 97.7 µM
GI50 (SK-OV-3 [5]; read-out: GI50): 12.6 µM
CC50 (SK-OV-3 [5]; [7]): > 100 µM
TGI (SK-OV-3 [5]; read-out: TGI): 91.7 µM
GI50 (SK-OV-3 [5]; read-out: pGI50 (converted)): 12.6 µM
CC50 (SK-OV-3 [5]; [8]): > 100 µM
TGI (SK-OV-3 [5]; read-out: pTGI (converted)): 91.2 µM
GI50 (OVCAR-4; read-out: GI50): 37.5 µM
CC50 (OVCAR-4; [7]): > 100 µM
TGI (OVCAR-4; read-out: TGI): > 100 µM
GI50 (OVCAR-4; read-out: pGI50 (converted)): 37.2 µM
CC50 (OVCAR-4; [8]): > 100 µM
TGI (OVCAR-4; read-out: pTGI (converted)): > 100 µM
LC50 (concentration killing 50% of starting cells) (RPMI-8226 [6]): > 100 µM
GI50 (RPMI-8226 [6]; read-out: GI50): 4.82 µM
TGI (RPMI-8226 [6]; read-out: TGI): 34 µM
GI50 (RPMI-8226 [6]; read-out: pGI50 (converted)): 4.79 µM
CC50 (RPMI-8226 [6]; [8]): > 100 µM
TGI (RPMI-8226 [6]; read-out: pTGI (converted)): 33.9 µM
LC50 (concentration killing 50% of cells) (MOLT-4): > 100 µM
GI50 (MOLT-4; read-out: GI50): 24.2 µM
TGI (MOLT-4; read-out: TGI): > 100 µM
GI50 (MOLT-4; read-out: pGI50 (converted)): 24 µM
CC50 (MOLT-4; [8]): > 100 µM
TGI (MOLT-4; read-out: pTGI): > 100 µM
LC50 (50% net cell kill) (HT-29): > 100 µM
GI50 (HT-29; read-out: GI50): 4.1 µM
TGI (HT-29; read-out: TGI): 17.8 µM
GI50 (HT-29; read-out: pGI50 (converted)): 4.07 µM
CC50 (HT-29; [8]): > 100 µM
TGI (HT-29; read-out: pTGI (converted)): 17.8 µM
